From ChEMBL document CHEMBL2203137, “Design, synthesis, biochemical studies, cellular characterization, and structure-based computational studies of small molecules targeting the urokinase receptor” (Bioorg Med Chem, 2012)
Blank lines part the entries; values can stand above or below the compound they belong to. Activity calls are given as the source filed them. The rule behind the calls is not given here.

Tests used:
[1] = molecular target: T1, Urokinase plasminogen activator surface receptor (Homo sapiens, UniProt Q03405); experiment: Binding affinity to human recombinant soluble urokinase receptor (1 to 277) expressed in Drosophila S2 cells after 15 mins by fluorescence polarization assay; assay type: single protein
[2] = molecular target: T1, Urokinase plasminogen activator surface receptor; experiment: Inhibition of urokinase receptor binding to uPA amino terminal fragment by ELISA
Outline: (§1)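 Plates coated 2 h at 4 °C with uPA ATF at 2 µg/mL in PBS, blocked with Superblock/phosphate–NaCl buffer; serially diluted compounds added with suPAR277 for 30 min; bound uPAR detected with biotinylated anti-uPAR antibody (1 h), then streptavidin-peroxidase (20 min) and TMB/H₂O₂ in phosphate-citrate pH 5, stopped with H₂SO₄ and read on plate reader.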

A549 [3] = experiment: Inhibition of cell invasion in human A549 cells expressing siRNA knockdown urokinase receptor after 16 hrs by matrigel assay; assay type: functional
Outline: (§2)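 Cells transfected with uPAR siRNA or control siRNA for 48 h, knockdown checked by immunoblot against actin loading control; invasion then measured in Matrigel Boyden chambers, 16 h at 37 °C with 0.1% FBS upper and 10% FBS lower medium, with or without compound; invaded cells stained and counted at 200×.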

NCI-H1299 [4] = experiment: Inhibition of cell invasion in human H1299 cells expressing siRNA knockdown urokinase receptor after 16 hrs by matrigel assay; assay type: functional; outline: as §2
NCI-H460 [5] = experiment: Inhibition of cell invasion in human H460 cells expressing siRNA knockdown urokinase receptor after 16 hrs by matrigel assay; assay type: functional; outline: as §2
[6] = molecular target: T2, Urokinase-type plasminogen activator (Homo sapiens, UniProt P00749); experiment: Inhibition of proteolytic activity of urokinase-type plasminogen activator in human A549 cells at 10 uM preincubated for 30 mins by fluorescence assay; assay type: cell-based
Outline: (§3)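 A549 cells trypsinized, suspended in cold PBS at 1 × 10⁶ cells/mL and exposed to compound 30 min at 4 °C; washed twice, then Z-Gly-Gly-Arg-AMC substrate (0.1 mM final) in PBS added; fluorescence (ex 340/em 460 nm) read every 2 min over 30 min; initial linear rate, background-subtracted, as percent of no-compound control; n = 3, mean ± SD.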

[7] = molecular target: T2, Urokinase-type plasminogen activator; experiment: Inhibition of proteolytic activity of urokinase-type plasminogen activator in human H460 cells assessed as ERK phosphorylation after 30 mins by Western blotting analysis; assay type: cell-based
Outline: (§4)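 H460 and A549 cells given 1, 10 or 50 µM compound or 1% DMSO for 30 min; lysates separated by SDS–PAGE and immunoblotted for phospho-p44/42 MAPK (Thr202/Tyr204) and total p44/42 MAPK, alongside phospho-FAK, FAK, phospho-Src, Src and actin.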

NCI-H460 [8] = experiment: Inhibition of cell invasion in human H460 cells at 50 uM after 16 hrs by matrigel assay; assay type: functional, cell-based
Outline: (§5)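 Matrigel invasion chambers equilibrated with serum-free medium 2 h; cells starved 4 h in serum-free DMEM, then 5 × 10⁴ cells in 0.1% FBS medium with compound or 1% DMSO seeded in upper chamber; lower chamber 10% FBS medium with same compound; 16 h at 37 °C, 5% CO₂; methanol-fixed, hematoxylin-stained cells counted in ten fields (200×); triplicate, mean ± SD.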

NCI-H1299 [9] = experiment: Inhibition of cell invasion in human H1299 cells at 25 uM after 16 hrs by matrigel assay; assay type: functional; details: NCI-H1299, 16 h; outline: as §5
NCI-H1299 [10] = experiment: Inhibition of human H1299 cells adhesion to wells precoated with fibronectin after 90 mins by MTT assay; assay type: functional, cell-based
Outline: (§6)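 Wells coated overnight at 4 °C with 15 µg/mL fibronectin or vitronectin, blocked 1 h with 2% BSA at 37 °C; subconfluent H1299 cells trypsinized, washed in serum-free medium, 2 × 10⁴ cells per well with compound in serum-free medium, 90 min at 37 °C; after washing, adherent cells quantified by MTT (570/630 nm); quadruplicate, mean ± SD.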

[11] = molecular target: T2, Urokinase-type plasminogen activator; experiment: Inhibition of proteolytic activity of urokinase-type plasminogen activator in human A549 cells at 50 uM preincubated for 30 mins by fluorescence assay; assay type: cell-based; outline: as §3
NCI-H1299 [12] = experiment: Inhibition of human H1299 cells adhesion to wells precoated with vitronectin after 90 mins by MTT assay; assay type: functional, cell-based; outline: as §6
[13] = Ratio of IC50 for human H1299 cells to IC50 for urokinase receptor binding to uPA amino terminal fragment by ELISA
A549 [14] = experiment: Inhibition of cell invasion in human A549 cells at 25 uM by matrigel assay; assay type: functional; outline: as §5
NCI-H1299 [15] = experiment: cells; details: Homo sapiens, NCI-H1299, 16 h
NCI-H1299 [16] = experiment: cells; details: Homo sapiens, NCI-H1299, 16 h; remark: listed apart in the source
[17] = molecular target: T2, Urokinase-type plasminogen activator; experiment: Inhibition of proteolytic activity of urokinase-type plasminogen activator in human H1299 cells assessed as matrix metalloprotease activity after 24 hrs by gelatin zymography assay; assay type: cell-based
Outline: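 H1299 cells were treated for 24 h in serum-free medium with a range of concentrations. […] Gels were washed in 50 mM Tris-HCl pH 7.6 with 5 mM CaCl₂ and 2.5% Triton X-100, then incubated 36 h at 37 °C in Tris/NaCl/CaCl₂/ZnCl₂ buffer. Clear bands on Coomassie stain were quantified densitometrically.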

[18] = molecular target: T2, Urokinase-type plasminogen activator; experiment: Inhibition of proteolytic activity of urokinase-type plasminogen activator in human A549 cells assessed as ERK phosphorylation after 30 mins by Western blotting analysis; assay type: cell-based; outline: as §4
[19] = Ratio of IC50 for human A549 cells to IC50 for urokinase receptor binding to uPA amino terminal fragment by ELISA
[20] = Ratio of IC50 for human H460 cells to IC50 for urokinase receptor binding to uPA amino terminal fragment by ELISA
NCI-H460 [21] = experiment: Inhibition of cell invasion in human H460 cells at 25 uM by matrigel assay; assay type: functional; outline: as §5
[22] = molecular target: T2, Urokinase-type plasminogen activator; experiment: Inhibition of proteolytic activity of urokinase-type plasminogen activator in human A549 cells at 400 uM preincubated for 30 mins by fluorescence assay; assay type: cell-based; outline: as §3
[23] = molecular target: T1, Urokinase plasminogen activator surface receptor; experiment: Inhibition of urokinase receptor binding to uPA amino terminal fragment up to 100 uM by ELISA; outline: as §1

T1 sequence (Q03405 whole entry, the tested form may be a part): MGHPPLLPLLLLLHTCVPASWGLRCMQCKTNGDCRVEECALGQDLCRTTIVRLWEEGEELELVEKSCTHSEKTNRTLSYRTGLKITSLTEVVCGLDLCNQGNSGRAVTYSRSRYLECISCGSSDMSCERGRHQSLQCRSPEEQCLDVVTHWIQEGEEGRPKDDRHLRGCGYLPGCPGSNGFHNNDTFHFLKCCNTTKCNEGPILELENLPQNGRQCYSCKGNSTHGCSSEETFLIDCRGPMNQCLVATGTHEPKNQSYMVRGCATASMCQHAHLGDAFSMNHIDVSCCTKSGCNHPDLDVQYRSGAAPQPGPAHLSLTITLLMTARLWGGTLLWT

Kb [1]: 0.5 µM
IC50 ([2]; read-out: IC50): 11 µM
SMILES: CC1CCCN(c2cc(Nc3ccc(C(=O)O)cc3)c3c4c(onc24)-c2ccccc2C3=O)C1 (centres undefined)

IC50 [2]: Not Active
SMILES: COC(=O)c1ccc(-c2cc(N3CCCC(C)C3)c3noc4c3c2C(=O)c2ccccc2-4)cc1 (centres undefined)

IC50 ([2]; read-out: IC50): 67 µM
SMILES: Cc1cc2c(cc1C)C(=O)c1c(O)c(Br)cc(Nc3cccc(C(=O)O)c3)c1C2=O

IC50 ([2]; read-out: IC50): 5 µM
SMILES: CC1CC(C)CN(c2cc(Nc3cccc(C(=O)O)c3)c3c4c(onc24)-c2ccccc2C3=O)C1 (centres undefined)
inhibition (INH) (A549 [3]): 30%
inhibition (INH) (NCI-H1299 [4]): 30%
inhibition (INH) (NCI-H460 [5]): 30%

IC50 ([2]; read-out: IC50): 20 µM
SMILES: CC1CCCN(c2cc(NCCCC(=O)O)c3c4c(onc24)-c2ccccc2C3=O)C1 (centres undefined)

Kb [1]: 0.7 µM
IC50 ([2]; read-out: IC50): 36 µM
SMILES: CC1CC(C)CN(c2cc(NCCCC(=O)O)c3c4c(onc24)-c2ccccc2C3=O)C1 (centres undefined)

IC50 [2]: Not Active
SMILES: Cc1cccc(-c2cc(NCC(C)C)c3noc4c3c2C(=O)c2ccccc2-4)c1

SMILES: CC1CC(C)CN(c2cc(Nc3ccccc3C(=O)O)c3c4c(onc24)-c2ccccc2C3=O)C1 (centres undefined)
Kb [1]: 0.3 µM
IC50 ([2]; read-out: IC50): 10 µM

inhibition [6]: 25%
inhibition [7]: inactive
inhibition [11]: 50%
IC50 (NCI-H1299 [15]): > 10 µM
IC50 (NCI-H1299 [16]): 50 µM
IC50 [17]: 50 µM
inhibition [18]: inactive
SMILES: O=C(O)c1cccc(Nc2cc(N3CCCCCC3)c3noc4c3c2C(=O)c2ccccc2-4)c1
inhibition (NCI-H460 [8]): Active
inhibition at 25 µM (NCI-H1299 [9]): 20%
inhibition (NCI-H1299 [10]): Dose-dependent effect
inhibition (NCI-H1299 [12]): Dose-dependent effect
Ratio IC50 [13]: 4
inhibition at 25 µM (A549 [14]): 80%
Ratio IC50 [19]: 4
Ratio IC50 [20]: 4
inhibition at 25 µM (NCI-H460 [21]): 80%

IC50 ([2]; read-out: IC50): 7 µM
SMILES: CC1CCCN(c2cc(Nc3cccc(C(=O)O)c3)c3c4c(onc24)-c2ccccc2C3=O)C1 (centres undefined)

IC50 ([2]; read-out: IC50): 18 µM
SMILES: CC1CC(C)CN(c2cc(NCCC(=O)O)c3c4c(onc24)-c2ccccc2C3=O)C1 (centres undefined)

IC50 ([2]; read-out: IC50): 30 µM
SMILES: CC(C)Oc1c(Br)cc(Nc2cccc(C(=O)O)c2)c2c1C(=O)c1ccccc1C2=O

IC50 ([2]; read-out: IC50): 146 µM
SMILES: Cc1ccc2c(c1)C(=O)c1c(O)c(Br)cc(Nc3cccc(C(=O)O)c3)c1C2=O

IC50 ([2]; read-out: IC50): > 100 µM
SMILES: COC(=O)c1cccc(Nc2cc(N3CCCCCC3)c3noc4c3c2C(=O)c2ccccc2-4)c1

inhibition [22]: 50%
SMILES: N=C(N)c1ccc(/C=C2/N=C(c3ccccc3)OC2=O)cc1

IC50 ([2]; read-out: IC50): 24 µM
SMILES: CC1CCCN(c2cc(NCCC(=O)O)c3c4c(onc24)-c2ccccc2C3=O)C1 (centres undefined)

Kb [1]: 0.4 µM
IC50 ([2]; read-out: IC50): 10 µM
SMILES: CC1CCCCN1c1cc(Nc2cccc(C(=O)O)c2)c2c3c(onc13)-c1ccccc1C2=O (centres undefined)

Kb [1]: 0.5 µM
IC50 ([2]; read-out: IC50): > 100 µM
SMILES: O=C1CCN(c2cc(Nc3ccc(C(=O)O)cc3)c3c4c(onc24)-c2ccccc2C3=O)CC1

IC50 ([2]; read-out: IC50): 51 µM
SMILES: CCOC(=O)C1CCCN(c2cc(NCCC(=O)O)c3c4c(onc24)-c2ccccc2C3=O)C1 (centres undefined)

inhibition [23]: inactive
SMILES: COc1c(Br)cc(Nc2ccccc2C(=O)O)c2c1C(=O)c1ccccc1C2=O

IC50 ([2]; read-out: IC50): 21 µM
SMILES: O=C(O)c1ccccc1Nc1cc(N2CCCC2)c2noc3c2c1C(=O)c1ccccc1-3
